Values belong to the compound of their own block, whether it stands above or below them. Activity calls are given as the source filed them. The calls are words filed in the database; no cut-off is given here.
Tests used:
[1] = Prodrug conversion in rat serum assessed as riluzole formation by measuring compound half life; format: ADME, cell-free
Procedure, shortened: (§1)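 Each prodrug was incubated in pH 7.4 buffer, fresh rat serum, simulated gastric fluid or simulated intestinal fluid. Prodrug disappearance was followed for up to 2-4 h to derive a half-life in hours.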

[2] = Prodrug conversion in pH 7.4 buffer assessed as riluzole formation by measuring compound half life; format: physicochemical; procedure, shortened: as §1
[3] = Prodrug conversion in simulated gastric fluid assessed as riluzole formation by measuring compound half life at 0.01 mg/ml by LC/MS analysis; format: ADME; settings: simulated gi fluid; procedure, shortened: as §1
[4] = Prodrug conversion in simulated intestinal fluid assessed as riluzole formation by measuring compound half life at 0.01 mg/ml by LC/MS analysis; format: ADME; settings: simulated gi fluid; procedure, shortened: as §1
Rattus norvegicus [5] = assay: AUClast in Sprague-Dawley rat assessed as riluzole level at 2.8 mg/kg, iv measured up to 8 hrs; format: ADME, organism-based; design: time < 8 hr, dose 2.8 mg/kg, route intravenous; settings: in vivo
Homo sapiens [6] = assay: Antitumor activity against human C8161 cells xenografted in mouse assessed as tumor growth inhibition at 4.9 to 14.8 mg/kg, po administered once daily via gavage for 21 days measured at 7 days interval during compound dosing; format: functional, organism-based
Procedure, shortened: (§2)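 Nude mice were inoculated in the flank with 10^6 human C8161 melanoma cells. When tumors reached 40 mm3, the mice were randomized into groups of similar tumor volume. Vehicle was DMSO. Dosing was daily by oral gavage for 21 days, and tumor growth was followed.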

[7] = Prodrug conversion in dog liver microsomes assessed as riluzole formation by measuring half life; format: ADME, Canis lupus familiaris, microsome
Procedure, shortened: (§3)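 Prodrug stability was tested in human, mouse, rat and dog liver microsomes, and a half-life in minutes was reported.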

Rattus norvegicus [8] = assay: Tmax in Sprague-Dawley rat assessed as riluzole level at 2.8 mg/kg, iv measured up to 8 hrs; format: ADME, organism-based; settings: in vivo
Rattus norvegicus [9] = assay: AUClast in Sprague-Dawley rat assessed as riluzole level at 14.6 mg/kg, po measured up to 8 hrs; format: ADME, organism-based; design: time < 8 hr, dose 14.6 mg/kg, route oral; settings: in vivo
Procedure, shortened: (§4)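 Male Sprague-Dawley rats received a single oral dose. Plasma prodrug and riluzole levels were monitored up to eight hours after dosing.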

CYP1A2 = target: T1, CYP1A2 (Homo sapiens, UniProt P05177); assay: Inhibition of CYP1A2 (unknown origin) at 10 uM relative to control; format: ADME
T1 sequence (P05177 whole entry): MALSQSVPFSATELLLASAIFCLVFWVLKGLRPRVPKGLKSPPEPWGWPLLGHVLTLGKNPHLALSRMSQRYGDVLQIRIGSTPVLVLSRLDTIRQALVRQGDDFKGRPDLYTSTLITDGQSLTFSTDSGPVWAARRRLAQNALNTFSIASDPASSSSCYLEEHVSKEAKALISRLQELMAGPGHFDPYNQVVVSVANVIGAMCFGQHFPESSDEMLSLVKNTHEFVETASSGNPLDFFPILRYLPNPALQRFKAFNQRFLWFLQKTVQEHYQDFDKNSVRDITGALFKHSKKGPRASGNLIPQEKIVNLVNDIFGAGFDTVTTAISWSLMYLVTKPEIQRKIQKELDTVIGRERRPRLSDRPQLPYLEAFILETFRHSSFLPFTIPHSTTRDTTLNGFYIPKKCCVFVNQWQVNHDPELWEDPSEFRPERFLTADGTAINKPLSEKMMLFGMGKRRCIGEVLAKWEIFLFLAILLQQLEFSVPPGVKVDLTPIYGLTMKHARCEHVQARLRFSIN

[10] = Prodrug conversion in mouse liver microsomes assessed as riluzole formation by measuring half life; format: ADME, microsome; procedure, shortened: as §3
[11] = Tmax in Sprague-Dawley rat at 2.8 mg/kg, iv; format: ADME, organism-based; settings: in vivo
[12] = Prodrug conversion in human liver microsomes assessed as riluzole formation by measuring half life; format: ADME, microsome; procedure, shortened: as §3
Rattus norvegicus [13] = assay: Half life in Sprague-Dawley rat assessed as riluzole level at 2.8 mg/kg, iv measured up to 8 hrs; format: ADME, organism-based; settings: in vivo
CYP2D6 = CYP2D6 (Homo sapiens, UniProt P10635); assay: Inhibition of CYP2D6 (unknown origin) at 10 uM relative to control; format: ADME
Sequence of CYP2D6 (P10635 whole entry): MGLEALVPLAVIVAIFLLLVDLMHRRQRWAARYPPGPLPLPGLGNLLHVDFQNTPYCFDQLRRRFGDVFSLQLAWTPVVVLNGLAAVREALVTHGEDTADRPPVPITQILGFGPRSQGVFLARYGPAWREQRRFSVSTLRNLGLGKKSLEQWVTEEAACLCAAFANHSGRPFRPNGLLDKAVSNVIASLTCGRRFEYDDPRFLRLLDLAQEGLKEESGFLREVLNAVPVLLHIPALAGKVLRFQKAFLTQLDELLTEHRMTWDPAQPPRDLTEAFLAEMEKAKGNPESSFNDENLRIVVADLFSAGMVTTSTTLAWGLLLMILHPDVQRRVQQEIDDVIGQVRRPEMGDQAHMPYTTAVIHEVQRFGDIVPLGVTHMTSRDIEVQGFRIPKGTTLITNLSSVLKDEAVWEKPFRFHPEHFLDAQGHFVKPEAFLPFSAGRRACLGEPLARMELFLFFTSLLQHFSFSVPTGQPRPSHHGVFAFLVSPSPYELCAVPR

[14] = Apparent permeability across basolateral to apical side in human Caco2 cells; format: ADME, cell-based; settings: Caco-2
Procedure, shortened: (§5)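 Bidirectional transport across Caco-2 monolayers was measured as Papp A-B and Papp B-A in nm/s. Efflux ratio was calculated as B-A over A-B.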

Rattus norvegicus [15] = assay: Cmax in Sprague-Dawley rat assessed as riluzole level at 14.6 mg/kg, po measured up to 8 hrs; format: ADME, organism-based; design: dose 14.6 mg/kg, route oral; settings: in vivo; procedure, shortened: as §4
Rattus norvegicus [16] = assay: Oral bioavailability in Sprague-Dawley rat at 14.6 mg/kg; format: ADME, organism-based; settings: in vivo; procedure, shortened: as §4
[17] = Prodrug conversion in mouse plasma xenografted with human C8161 cells assessed as riluzole formation at 4.9 to 14.8 mg/kg, po administered via gavage measured 2 hrs post dose; format: ADME, organism-based; settings: in vivo
Procedure, shortened: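 In C8161 xenograft-bearing nude mice given daily oral gavage doses, plasma was sampled from selected animals 2 hours post dosing to check riluzole exposure.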

[18] = Efflux ratio of apparent permeability […] in human Caco2 cells; format: ADME, cell-based; settings: Caco-2
Rattus norvegicus [19] = assay: Cmax in Sprague-Dawley rat assessed as riluzole level at 2.8 mg/kg, iv measured up to 8 hrs; format: ADME, organism-based; design: dose 2.8 mg/kg, route intravenous; settings: in vivo
[20] = Cmax in Sprague-Dawley rat at 2.8 mg/kg, iv; format: ADME, organism-based; design: dose 2.8 mg/kg, route intravenous; settings: in vivo
[21] = Apparent permeability across apical to basolateral side in human Caco2 cells; format: ADME, cell-based; settings: Caco-2; procedure, shortened: as §5
[22] = Prodrug conversion in rat liver microsomes assessed as riluzole formation by measuring half life; format: ADME, microsome; procedure, shortened: as §3
CYP3A4 [23] = target: T2, CYP3A4 (Homo sapiens, UniProt P08684); assay: Inhibition of CYP3A4 (unknown origin) at 10 uM using midazolam as substrate relative to control; format: ADME; settings: probe midazolam
T2 sequence (P08684 whole entry): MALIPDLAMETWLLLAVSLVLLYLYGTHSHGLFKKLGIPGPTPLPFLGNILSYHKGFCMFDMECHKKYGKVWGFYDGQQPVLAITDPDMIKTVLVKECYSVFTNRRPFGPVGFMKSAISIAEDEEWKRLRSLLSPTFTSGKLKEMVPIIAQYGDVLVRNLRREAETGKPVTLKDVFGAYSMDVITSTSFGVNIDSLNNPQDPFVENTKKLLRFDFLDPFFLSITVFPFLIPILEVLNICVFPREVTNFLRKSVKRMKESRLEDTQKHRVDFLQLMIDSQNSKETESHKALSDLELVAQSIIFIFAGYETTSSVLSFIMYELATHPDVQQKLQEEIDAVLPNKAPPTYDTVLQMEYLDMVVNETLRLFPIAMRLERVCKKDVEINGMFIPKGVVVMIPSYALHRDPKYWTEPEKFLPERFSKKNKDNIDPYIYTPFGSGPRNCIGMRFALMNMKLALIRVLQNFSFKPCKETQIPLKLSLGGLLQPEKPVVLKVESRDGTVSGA

CYP3A4 [24] = target: T2, CYP3A4; assay: Inhibition of CYP3A4 (unknown origin) at 10 uM using testosterone as substrate relative to control; format: ADME; settings: probe testosterone
Rattus norvegicus [25] = assay: Tmax in Sprague-Dawley rat assessed as riluzole level at 14.6 mg/kg, po measured up to 8 hrs; format: ADME, organism-based; settings: in vivo; procedure, shortened: as §4
Homo sapiens [26] = assay: Antitumor activity against human C8161 cells xenografted in mouse assessed as tumor growth inhibition at 7.5 mg/kg, po administered once daily via gavage for 21 days measured at 7 days interval during compound dosing; format: functional, organism-based; procedure, shortened: as §2

t1/2 [1]: < 0.1 h | t1/2 [2]: < 0.1 h
Compound: CN(CC(=O)Nc1nc2ccc(OC(F)(F)F)cc2s1)C(=O)CN

t1/2 [1]: > 2 h | t1/2 [3]: > 4 h | t1/2 [2]: > 24 h | t1/2 [4]: > 4 h
Compound: CC(C)NCC(=O)N(C)CC(=O)Nc1nc2ccc(OC(F)(F)F)cc2s1

t1/2 [1]: > 2 h | t1/2 [3]: > 4 h | t1/2 [2]: > 2 h | t1/2 [4]: > 4 h
Compound: CC(C)(C)NCC(=O)NC(C)(C)C(=O)Nc1nc2ccc(OC(F)(F)F)cc2s1

t1/2 [1]: 0.25 h | t1/2 [3]: 2.5 h | t1/2 [2]: 0.2 h | t1/2 [4]: < 1 h
Compound: NCC(=O)N1CCC[C@@H]1C(=O)Nc1nc2ccc(OC(F)(F)F)cc2s1

AUClast (Rattus norvegicus [5]): 1.137 µg·h/mL | t1/2 [7]: > 1 h | Tmax (Rattus norvegicus [8]): 0.78 h | AUClast (Rattus norvegicus [9]): 20.518 µg·h/mL | inhibition at 10 µM (CYP1A2): < 10% | t1/2 [10]: > 1 h | Tmax [11]: 0 h | t1/2 [1]: > 2 h | t1/2 [12]: > 1 h | t1/2 (Rattus norvegicus [13]): 7.83 h | t1/2 [3]: > 4 h | inhibition at 10 µM (CYP2D6): < 10% | t1/2 [2]: > 24 h | Papp B→A [14]: 24.1 nm/s | Cmax (Rattus norvegicus [15]): 1.587 µg/mL | F (Rattus norvegicus [16]): 70% | Drug metabolism [17]: Metabolite_Detected | efflux ratio [18]: 1.7 | Cmax (Rattus norvegicus [19]): 0.187 µg/mL | Cmax [20]: 1.73 µg/mL | Papp A→B [21]: 13.8 nm/s | t1/2 [22]: > 1 h | inhibition at 10 µM (CYP3A4 [23]): < 10% | inhibition at 10 µM (CYP3A4 [24]): < 10% | t1/2 [4]: > 4 h | Tmax (Rattus norvegicus [25]): 8 h
Compound: CN(CC(=O)Nc1nc2ccc(OC(F)(F)F)cc2s1)C(=O)CNC(C)(C)C
TGI (Homo sapiens [6]): Active

Compound: Nc1nc2ccc(OC(F)(F)F)cc2s1
TGI (Homo sapiens [26]): Active

t1/2 [1]: < 0.25 h | t1/2 [3]: > 4 h | t1/2 [2]: < 0.25 h | t1/2 [4]: < 1 h
Compound: CCNCC(=O)N(C)CC(=O)Nc1nc2ccc(OC(F)(F)F)cc2s1

t1/2 [1]: 2 h | t1/2 [3]: > 4 h | t1/2 [4]: < 1 h
Compound: CC(C)(NC(=O)CN)C(=O)Nc1nc2ccc(OC(F)(F)F)cc2s1

t1/2 [1]: < 0.1 h | t1/2 [3]: > 4 h | t1/2 [2]: < 0.1 h | t1/2 [4]: < 1 h
Compound: CNCC(=O)N(C)CC(=O)Nc1nc2ccc(OC(F)(F)F)cc2s1

t1/2 [1]: > 2 h | t1/2 [2]: > 24 h
Compound: CC(C)(C)NCC(=O)N1CCC[C@@H]1C(=O)Nc1nc2ccc(OC(F)(F)F)cc2s1
